Results from ChEMBL document CHEMBL4339192, “De Novo Designed Amphipathic α-Helical Antimicrobial Peptides Incorporating Dab and Dap Residues on the Polar Face To Treat the Gram-Negative Pathogen, Acinetobacter baumannii” (J Med Chem, 2019).
Where a SMILES comes first, the peptide text is derived from it. [ ]: non-standard residue; d: D form. Dab = NCC[C@H](N)C(=O)O

Legend:
Acinetobacter baumannii [1] = assay: Antibacterial activity against Acinetobacter baumannii isolate 977751 measured after 24 hrs by microtiter dilution method; format: functional; details: isolate 977751, 24 h
In short: (§1)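 Broth microdilution in Mueller-Hinton (MH) medium. […] Plates were incubated 24 h at 37 °C. MIC was the lowest peptide concentration that inhibited growth, based on three sets of replicates.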

Acinetobacter baumannii [2] = assay: Ratio of MIC for Acinetobacter baumannii 649 measured in presence of 25% human serum to MIC for Acinetobacter baumannii 649 in absence of 25% human serum; format: functional
In short: (§2)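 Blood strain 649 was tested by MH broth microdilution with and without 25% (v/v) human serum added to the medium. The test used a final inoculum of 5 × 10^5 cfu/mL and incubation at 37 °C. The ratio is the MIC in serum over the MIC in MH alone.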

[3] = Therapeutic index, ratio of HC50 for human RBC to MIC for polymyxin B/colistin-resistant Acinetobacter baumannii M89955; format: toxicity; details: human red blood cells, read-out: TI
In short: (§3)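 T.I. = HC50/MIC. For HC50, peptide (quantified by amino acid analysis) was two-fold serially diluted over 12 concentrations up to 1000 μg/mL. It was incubated with 1% fresh human erythrocytes in PBS, pH 7.4, for 18 h at 37 °C. After 800g centrifugation, hemoglobin was read at 570 nm against water (100%) and no-peptide (0%) controls. HC50 came from a lysis-versus-concentration plot, average of 3 replicates.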

Acinetobacter baumannii [4] = assay: Antibacterial activity against Acinetobacter baumannii isolate 9383370 measured after 24 hrs by microtiter dilution method; format: functional; details: isolate 9383370, 24 h; in short: as §1
[5] = Hemolytic activity against human RBC measured after 18 hrs by spectrophotometric method; format: ADME, cell-based, Erythrocyte; details: human red blood cells (erythrocytes)
In short: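 Peptide (amount by amino acid analysis), two-fold serial dilutions at 12 concentrations up to 1000 μg/mL, with 1% human erythrocytes in PBS pH 7.4, 37 °C, 18 h. Unlysed cells removed by centrifugation (800g); hemoglobin read at 570 nm. Water-lysed cells = 100%, no-peptide cells = 0%. HC50 from plot of % lysis vs concentration (μM), average of 3 replicates.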

Acinetobacter baumannii [6] = assay: Antibacterial activity against polymyxin B/colistin-resistant Acinetobacter baumannii M89953 measured after 24 hrs by microtiter dilution method; format: functional; details: M89953, 24 h; in short: as §1
Acinetobacter baumannii [7] = assay: Antibacterial activity against polymyxin B/colistin-resistant Acinetobacter baumannii M89963 measured after 24 hrs by microtiter dilution method; format: functional; details: M89963, 24 h; in short: as §1
Acinetobacter baumannii [8] = assay: Antibacterial activity against Acinetobacter baumannii isolate 1010282 measured after 24 hrs by microtiter dilution method; format: functional; details: isolate 1010282, 24 h; in short: as §1
Acinetobacter baumannii [9] = assay: Antibacterial activity against Acinetobacter baumannii 649 measured after 24 hrs by microtiter dilution method; format: functional; details: Acinetobacter baumannii, 649, 24 h; in short: as §1
Acinetobacter baumannii [10] = assay: Antibacterial activity against Acinetobacter baumannii isolate 1018887 measured after 24 hrs by microtiter dilution method; format: functional; details: isolate 1018887, 24 h; in short: as §1
Acinetobacter baumannii [11] = assay: Antibacterial activity against Acinetobacter baumannii 649 measured after 24 hrs in presence of 25% human serum by microtiter dilution method; format: functional; details: Acinetobacter baumannii, 649, 24 h; in short: as §2
Acinetobacter baumannii [12] = assay: Antibacterial activity against Acinetobacter baumannii isolate 1035794 measured after 24 hrs by microtiter dilution method; format: functional; details: isolate 1035794, 24 h; in short: as §1
Acinetobacter baumannii [13] = assay: Antibacterial activity against polymyxin B/colistin-resistant Acinetobacter baumannii M89951 measured after 24 hrs by microtiter dilution method; format: functional; details: M89951, 24 h; in short: as §1
Acinetobacter baumannii [14] = assay: Antibacterial activity against polymyxin B/colistin-resistant Acinetobacter baumannii M89952 measured after 24 hrs by microtiter dilution method; format: functional; details: M89952, 24 h; in short: as §1
Acinetobacter baumannii [15] = assay: Antibacterial activity against Acinetobacter baumannii isolate 1010245 measured after 24 hrs by microtiter dilution method; format: functional; details: isolate 1010245, 24 h; in short: as §1
[16] = Therapeutic index, ratio of HC50 for human RBC to MIC for polymyxin B/colistin-resistant Acinetobacter baumannii M89952; format: toxicity; details: human red blood cells, read-out: TI; in short: as §3
Acinetobacter baumannii [17] = assay: Antibacterial activity against polymyxin B/colistin-resistant Acinetobacter baumannii M89949 measured after 24 hrs by microtiter dilution method; format: functional; details: M89949, 24 h; in short: as §1
Acinetobacter baumannii [18] = assay: Antibacterial activity against Acinetobacter baumannii isolate 963659 measured after 24 hrs by microtiter dilution method; format: functional; details: isolate 963659, 24 h; in short: as §1
[19] = Therapeutic index, ratio of HC50 for human RBC to MIC for polymyxin B/colistin-resistant Acinetobacter baumannii M89951; format: toxicity; details: human red blood cells, read-out: TI; in short: as §3
[20] = Therapeutic index, ratio of HC50 for human RBC to MIC for polymyxin B/colistin-resistant Acinetobacter baumannii M89941; format: toxicity; details: human red blood cells, read-out: TI; in short: as §3
[21] = Therapeutic index, ratio of HC50 for human RBC to MIC for polymyxin B/colistin-resistant Acinetobacter baumannii M89953; format: toxicity; details: human red blood cells, read-out: TI; in short: as §3
[22] = Therapeutic index, ratio of HC50 for human RBC to MIC for polymyxin B/colistin-resistant Acinetobacter baumannii M89949; format: toxicity; details: human red blood cells, read-out: TI; in short: as §3
Acinetobacter baumannii [23] = assay: Antibacterial activity against Acinetobacter baumannii isolate 963618 measured after 24 hrs by microtiter dilution method; format: functional; details: isolate 963618, 24 h; in short: as §1
Acinetobacter baumannii [24] = assay: Antibacterial activity against Acinetobacter baumannii isolate 961997 measured after 24 hrs by microtiter dilution method; format: functional; details: isolate 961997, 24 h; in short: as §1
[25] = Therapeutic index, ratio of HC50 for human RBC to MIC for polymyxin B/colistin-resistant Acinetobacter baumannii M89963; format: toxicity; details: human red blood cells, read-out: TI; in short: as §3
Acinetobacter baumannii [26] = assay: Antibacterial activity against Acinetobacter baumannii isolate 1002956 measured after 24 hrs by microtiter dilution method; format: functional; details: isolate 1002956, 24 h; in short: as §1
Acinetobacter baumannii [27] = assay: Antibacterial activity against polymyxin B/colistin-resistant Acinetobacter baumannii M89941 measured after 24 hrs by microtiter dilution method; format: functional; details: M89941, 24 h; in short: as §1
Acinetobacter baumannii [28] = assay: Antibacterial activity against Acinetobacter baumannii isolate 1021371 measured after 24 hrs by microtiter dilution method; format: functional; details: isolate 1021371, 24 h; in short: as §1
Acinetobacter baumannii [29] = assay: Antibacterial activity against Acinetobacter baumannii isolate 964304 measured after 24 hrs by microtiter dilution method; format: functional; details: isolate 964304, 24 h; in short: as §1
Acinetobacter baumannii [30] = assay: Antibacterial activity against Acinetobacter baumannii isolate 965463 measured after 24 hrs by microtiter dilution method; format: functional; details: isolate 965463, 24 h; in short: as §1
Acinetobacter baumannii [31] = assay: Antibacterial activity against polymyxin B/colistin-resistant Acinetobacter baumannii M89955 measured after 24 hrs by microtiter dilution method; format: functional; details: M89955, 24 h; in short: as §1
Acinetobacter baumannii [32] = assay: Antibacterial activity against Acinetobacter baumannii isolate 1035166 measured after 24 hrs by microtiter dilution method; format: functional; details: isolate 1035166, 24 h; in short: as §1
Acinetobacter baumannii [33] = assay: Antibacterial activity against Acinetobacter baumannii isolate 1007660 measured after 24 hrs by microtiter dilution method; format: functional; details: isolate 1007660, 24 h; in short: as §1
Acinetobacter baumannii [34] = assay: Antibacterial activity against Acinetobacter baumannii isolate 1001611 measured after 24 hrs by microtiter dilution method; format: functional; details: isolate 1001611, 24 h; in short: as §1
Acinetobacter baumannii [35] = assay: Antibacterial activity against Acinetobacter baumannii isolate 1017395 measured after 24 hrs by microtiter dilution method; format: functional; details: isolate 1017395, 24 h; in short: as §1
Acinetobacter baumannii [36] = assay: Antibacterial activity against Acinetobacter baumannii isolate 952654 measured after 24 hrs by microtiter dilution method; format: functional; details: isolate 952654, 24 h; in short: as §1
Acinetobacter baumannii [37] = assay: Antibacterial activity against Acinetobacter baumannii isolate 981650 measured after 24 hrs by microtiter dilution method; format: functional; details: isolate 981650, 24 h; in short: as §1
Acinetobacter baumannii [38] = assay: Antibacterial activity against Acinetobacter baumannii isolate 968886 measured after 24 hrs by microtiter dilution method; format: functional; details: isolate 968886, 24 h; in short: as §1

CC(=O)N[C@H](CCCCN)C(=O)N[C@H](CC(C)C)C(=O)N[C@@H](CCN)C(=O)N[C@H](CO)C(=O)N[C@H](CC(C)C)C(=O)N[C@H](CC(C)C)C(=O)N[C@@H](CCN)C(=O)N[C@@H](C(=O)N[C@H](CC(C)C)C(=O)N[C@H](CO)C(=O)N[C@@H](CCN)C(=O)N[C@H](C)C(=O)N[C@H](C)C(=O)N[C@H](C)C(=O)N[C@H](C)C(=O)N[C@H](C)C(=O)N[C@H](CC(C)C)C(=O)N[C@@H](CCN)C(=O)N[C@@H](C(=O)N[C@H](CC(C)C)C(=O)N[C@H](CC(C)C)C(=O)N[C@@H](CCN)C(=O)N[C@H](C)C(=O)N[C@H](CC(C)C)C(=O)N[C@H](CO)C(=O)N[C@@H](CCN)C(N)=O)[C@H](C)O)[C@H](C)O (Ac-[dK][dL][Dab][dS][dL][dL][Dab][dT][dL][dS][Dab][dA][dA][dA][dA][dA][dL][Dab][dT][dL][dL][Dab][dA][dL][dS][Dab]-NH2)
0.5 µM: MIC (Acinetobacter baumannii [10])
0.8 µM: MIC (Acinetobacter baumannii [6]) | MIC (Acinetobacter baumannii [7]) | MIC (Acinetobacter baumannii [8]) | MIC (Acinetobacter baumannii [9]) | MIC (Acinetobacter baumannii [12]) | MIC (Acinetobacter baumannii [13]) | MIC (Acinetobacter baumannii [14]) | MIC (Acinetobacter baumannii [15]) | MIC (Acinetobacter baumannii [17]) | MIC (Acinetobacter baumannii [23]) | MIC (Acinetobacter baumannii [24]) | MIC (Acinetobacter baumannii [26]) | MIC (Acinetobacter baumannii [28]) | MIC (Acinetobacter baumannii [30]) | MIC (Acinetobacter baumannii [31]) | MIC (Acinetobacter baumannii [32]) | MIC (Acinetobacter baumannii [33]) | MIC (Acinetobacter baumannii [34]) | MIC (Acinetobacter baumannii [35]) | MIC (Acinetobacter baumannii [36]) | MIC (Acinetobacter baumannii [38])
0.4 µM: MIC (Acinetobacter baumannii [18]) | MIC (Acinetobacter baumannii [37])
8.6: selectivity ratio [3] | selectivity ratio [16] | selectivity ratio [19] | selectivity ratio [20] | selectivity ratio [21] | selectivity ratio [22] | selectivity ratio [25]
3.1 µM: MIC (Acinetobacter baumannii [1])
3 µM: MIC (Acinetobacter baumannii [11])
4: Ratio (Acinetobacter baumannii [2])
1.5 µM: MIC (Acinetobacter baumannii [4]) | MIC (Acinetobacter baumannii [27]) | MIC (Acinetobacter baumannii [29])
7.7 µM: HC50 at 18 h [5]
